Laboratory results reported in ChEMBL document CHEMBL1926577, “Novel 1,3,4-heterodiazole analogues: synthesis and in-vitro antitumor activity” (2012).
Activity calls are given as the source filed them. The calls are words filed in the database; no cut-off is given here.

What was measured:
Format in all cases: functional
CCRF-CEM = assay: Growth inhibition of human CCRF-CEM cells at 10 uM after 48 hrs by coulter counter method; details: read-out: GI
Summary of the method: (§1)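 NCI 60-cell-line panel, single dose. Compound dissolved first in DMSO, then diluted in phosphate-buffered saline so that every final dilution held under 1% DMSO. Duplicate wells received cells at 6 × 10⁴ cells/ml. Controls held PBS/DMSO at the same dilution. Plates were incubated 48 h at 37 °C under 5% CO₂. Cells were then diluted 10-fold in saline and counted on a Coulter counter, with counts corrected for the dilution. Results are given as percent growth inhibition.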

HL-60(TB) = assay: Growth inhibition of human HL-60(TB) cells at 10 uM after 48 hrs by coulter counter method; details: HL-60, 48 h, read-out: GI
Summary of the method: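 Single-dose screen on the NCI 60-line panel (leukemia subpanel). Compound is dissolved in DMSO and diluted in PBS, with final DMSO below 1%. Duplicate wells hold 6 × 10⁴ cells/ml at 37 °C, 5% CO₂, for 48 h. Cells are counted by Coulter counter after 10-fold saline dilution. Read-out is percent growth versus PBS/DMSO controls, expressed as % growth inhibition.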

K562 = assay: Growth inhibition of human K562 cells at 10 uM after 48 hrs by coulter counter method; details: K562, 48 h, read-out: GI; summary of the method: as §1
MOLT-4 = assay: Growth inhibition of human MOLT4 cells at 10 uM after 48 hrs by coulter counter method; details: MOLT-4, 48 h, read-out: GI; summary of the method: as §1
RPMI-8226 = assay: Growth inhibition of human RPMI8226 cells at 10 uM after 48 hrs by coulter counter method; details: RPMI-8226, 48 h, read-out: GI; summary of the method: as §1
SR = assay: Growth inhibition of human SR cells at 10 uM after 48 hrs by coulter counter method; details: read-out: GI; summary of the method: as §1
A549 = assay: Growth inhibition of human A549 cells at 10 uM after 48 hrs by coulter counter method; details: A549, 48 h, read-out: GI; summary of the method: as §1
EKVX = assay: Growth inhibition of human EKVX cells at 10 uM after 48 hrs by coulter counter method; details: read-out: GI; summary of the method: as §1
NCI-H226 = assay: Growth inhibition of human NCI-H226 cells at 10 uM after 48 hrs by coulter counter method; details: NCI-H226, 48 h, read-out: GI; summary of the method: as §1
NCI-H23 = assay: Growth inhibition of human NCI-H23 cells at 10 uM after 48 hrs by coulter counter method; details: NCI-H23, 48 h, read-out: GI; summary of the method: as §1
NCI-H322M = assay: Growth inhibition of human NCI-H322M cells at 10 uM after 48 hrs by coulter counter method; details: read-out: GI; summary of the method: as §1
NCI-H522 = assay: Growth inhibition of human NCI-H522 cells at 10 uM after 48 hrs by coulter counter method; details: NCI-H522, 48 h, read-out: GI; summary of the method: as §1
HCT-116 = assay: Growth inhibition of human HCT116 cells at 10 uM after 48 hrs by coulter counter method; details: HCT-116, 48 h, read-out: GI; summary of the method: as §1
HCT-15 = assay: Growth inhibition of human HCT15 cells at 10 uM after 48 hrs by coulter counter method; details: HCT-15, 48 h, read-out: GI; summary of the method: as §1
HT-29 = assay: Growth inhibition of human HT-29 cells at 10 uM after 48 hrs by coulter counter method; details: HT-29, 48 h, read-out: GI; summary of the method: as §1
KM12 = assay: Growth inhibition of human KM12 cells at 10 uM after 48 hrs by coulter counter method; details: KM12, 48 h, read-out: GI; summary of the method: as §1
SF-268 = assay: Growth inhibition of human SF268 cells at 10 uM after 48 hrs by coulter counter method; details: SF-268, 48 h, read-out: GI; summary of the method: as §1
SF-295 = assay: Growth inhibition of human SF295 cells at 10 uM after 48 hrs by coulter counter method; details: SF-295, 48 h, read-out: GI; summary of the method: as §1
SNB-19 = assay: Growth inhibition of human SNB19 cells at 10 uM after 48 hrs by coulter counter method; details: SNB-19, 48 h, read-out: GI; summary of the method: as §1
SNB-75 = assay: Growth inhibition of human SNB75 cells at 10 uM after 48 hrs by coulter counter method; details: SNB-75, 48 h, read-out: GI; summary of the method: as §1
U-251 = assay: Growth inhibition of human U251 cells at 10 uM after 48 hrs by coulter counter method; details: U-251, 48 h, read-out: GI; summary of the method: as §1
LOX IMVI = assay: Growth inhibition of human LOXIMVI cells at 10 uM after 48 hrs by coulter counter method; summary of the method: as §1
Malme-3M = assay: Growth inhibition of human MALME-3M cells at 10 uM after 48 hrs by coulter counter method; details: read-out: GI; summary of the method: as §1
M14 = assay: Growth inhibition of human M14 cells at 10 uM after 48 hrs by coulter counter method; details: M14, 48 h, read-out: GI; summary of the method: as §1
MDA-MB-435 = assay: Growth inhibition of human MDA-MB-435 cells at 10 uM after 48 hrs by coulter counter method; details: MDA-MB-435, 48 h, read-out: GI; summary of the method: as §1
SK-MEL-2 = assay: Growth inhibition of human SK-MEL-2 cells at 10 uM after 48 hrs by coulter counter method; details: SK-MEL-2, 48 h, read-out: GI; summary of the method: as §1
SK-MEL-28 = assay: Growth inhibition of human SK-MEL-28 cells at 10 uM after 48 hrs by coulter counter method; details: SK-MEL-28, 48 h, read-out: GI; summary of the method: as §1
SK-MEL-5 = assay: Growth inhibition of human SK-MEL-5 cells at 10 uM after 48 hrs by coulter counter method; details: SK-MEL-5, 48 h, read-out: GI; summary of the method: as §1
UACC-257 = assay: Growth inhibition of human UACC257 cells at 10 uM after 48 hrs by coulter counter method; details: UACC-257, 48 h, read-out: GI; summary of the method: as §1
UACC-62 = assay: Growth inhibition of human UACC62 cells at 10 uM after 48 hrs by coulter counter method; details: UACC-62, 48 h, read-out: GI; summary of the method: as §1
IGROV-1 = assay: Growth inhibition of human IGROV1 cells at 10 uM after 48 hrs by coulter counter method; summary of the method: as §1
OVCAR-8 = assay: Growth inhibition of human OVCAR8 cells at 10 uM after 48 hrs by coulter counter method; details: OVCAR-8, 48 h, read-out: GI; summary of the method: as §1
NCI/ADR-RES = assay: Growth inhibition of human NCI/ADR-RES cells at 10 uM after 48 hrs by coulter counter method; details: read-out: GI; summary of the method: as §1
786-0 = assay: Growth inhibition of human 786-0 cells at 10 uM after 48 hrs by coulter counter method; details: 786-0, 48 h, read-out: GI; summary of the method: as §1
A498 = assay: Growth inhibition of human A498 cells at 10 uM after 48 hrs by coulter counter method; details: A498, 48 h, read-out: GI; summary of the method: as §1
ACHN = assay: Growth inhibition of human ACHN cells at 10 uM after 48 hrs by coulter counter method; details: read-out: GI; summary of the method: as §1
CAKI-1 = assay: Growth inhibition of human Caki1 cells at 10 uM after 48 hrs by coulter counter method; summary of the method: as §1
SN12C = assay: Growth inhibition of human SN12C cells at 10 uM after 48 hrs by coulter counter method; details: read-out: GI; summary of the method: as §1
TK-10 = assay: Growth inhibition of human TK10 cells at 10 uM after 48 hrs by coulter counter method; details: TK-10, 48 h, read-out: GI; summary of the method: as §1
UO-31 = assay: Growth inhibition of human UO31 cells at 10 uM after 48 hrs by coulter counter method; summary of the method: as §1
PC-3 = assay: Growth inhibition of human PC3 cells at 10 uM after 48 hrs by coulter counter method; details: PC-3, 48 h, read-out: GI; summary of the method: as §1
MCF7 = assay: Growth inhibition of human MCF7 cells at 10 uM after 48 hrs by coulter counter method; details: MCF7, 48 h, read-out: GI; summary of the method: as §1
BT-549 = assay: Growth inhibition of human BT549 cells at 10 uM after 48 hrs by coulter counter method; details: BT-549, 48 h, read-out: GI; summary of the method: as §1
T47D = assay: Growth inhibition of human T47D cells at 10 uM after 48 hrs by coulter counter method; details: read-out: GI; summary of the method: as §1
MDA-MB-468 = assay: Growth inhibition of human MDA-MB-468 cells at 10 uM after 48 hrs by coulter counter method; details: MDA-MB-468, 48 h, read-out: GI; summary of the method: as §1

O=C1CN2N=C(c3ccc(Cl)cc3)SC2=N1
inhibition of growth at 10 µM (CCRF-CEM): 62.5%
inhibition of growth at 10 µM (HL-60(TB)): < 10%
inhibition of growth at 10 µM (K562): 18.8%
inhibition of growth at 10 µM (MOLT-4): 24%
inhibition of growth at 10 µM (RPMI-8226): 43.5%
inhibition of growth at 10 µM (SR): 32.5%
inhibition of growth at 10 µM (A549): < 10%
inhibition of growth at 10 µM (EKVX): < 10%
inhibition of growth at 10 µM (NCI-H226): 11.4%
inhibition of growth at 10 µM (NCI-H23): 14.9%
inhibition of growth at 10 µM (NCI-H322M): 31%
inhibition of growth at 10 µM (NCI-H522): 32.4%
inhibition of growth at 10 µM (HCT-116): 39.9%
inhibition of growth at 10 µM (HCT-15): 51.2%
inhibition of growth at 10 µM (HT-29): 31.1%
inhibition of growth at 10 µM (KM12): 38.3%
inhibition of growth at 10 µM (SF-268): 16.5%
inhibition of growth at 10 µM (SF-295): 38.6%
inhibition of growth at 10 µM (SNB-19): 18.2%
inhibition of growth at 10 µM (SNB-75): < 10%
inhibition of growth at 10 µM (U-251): 19.9%
growth inhibition (GI) (LOX IMVI): Active
inhibition of growth at 10 µM (Malme-3M): 22%
inhibition of growth at 10 µM (M14): 31.4%
inhibition of growth at 10 µM (MDA-MB-435): 11.7%
inhibition of growth at 10 µM (SK-MEL-2): < 10%
inhibition of growth at 10 µM (SK-MEL-28): < 10%
inhibition of growth at 10 µM (SK-MEL-5): 21.2%
inhibition of growth at 10 µM (UACC-257): < 10%
inhibition of growth at 10 µM (UACC-62): 20.7%
growth inhibition (GI) (IGROV-1): Active
inhibition of growth at 10 µM (OVCAR-8): 39.8%
inhibition of growth at 10 µM (NCI/ADR-RES): < 10%
inhibition of growth at 10 µM (786-0): < 10%
inhibition of growth at 10 µM (A498): < 10%
inhibition of growth at 10 µM (ACHN): 17.3%
growth inhibition (GI) (CAKI-1): Active
inhibition of growth at 10 µM (SN12C): 20.1%
inhibition of growth at 10 µM (TK-10): < 10%
growth inhibition (GI) (UO-31): Active
inhibition of growth at 10 µM (PC-3): 25.7%
inhibition of growth at 10 µM (MCF7): 25.7%
inhibition of growth at 10 µM (BT-549): 39.5%
inhibition of growth at 10 µM (T47D): 13%
inhibition of growth at 10 µM (MDA-MB-468): < 10%
